MBD2 DNA inh = inhibitors of MBD2 binding to methylated DNA, primary screen, biochemical, TR-FRET, DNA-binding domain, human; Methyl-CpG-binding domain protein 2 (Homo sapiens), Q9UBB5; AID 686964, 2013; 370,000 tested, 0.31% active; MBD2 binding to methylated oligonucleotide; inhibition, % at 4.4 µM; in the data active means inhibition above about 13%
LEDGF integ inh = blockers of LEDGF/p75-dependent integrase strand transfer – biochemical, TR-FRET, high throughput, primary screen. HIV-1 integrase (with human LEDGF/p75). inhibition, % at 3.7 µM. 370,000 tested, 0.64% active. TR-FRET IN-LEDGF/p75 DNA integration, Eu/Cy5;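 active means inhibition above the screen-wide mean plus 3 SD, cut at about 13% in these data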;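 further: signal is the Cy5 over europium emission ratio at 671 and 618 nm; 0% = plate median of compound wells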
CASP6 VEID inh = human caspase-6 inhibitors, primary screen, biochemical, VEID-R110 fluorescence, single point, set 2 | P55212 | purified caspase-6, Z-VEID-R110 cleavage fluorescence | inhibition, % at 12.5 µM | 350,000 tested, 0.53% active;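 active means mean inhibition across replicates at least about 35%, with every replicate also reaching that limit, limit read from the data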;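 further: 0% = median of neutral control wells and 100% = no fluorescence left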
NSD2 HMT inh = NSD2 histone methyltransferase inhibitors, primary screen, biochemical, AlphaScreen, single concentration, set 2. NSD2 peptide methylation, 120 min. inhibition, % at 12.5 µM. Histone-lysine N-methyltransferase NSD2 (Homo sapiens), O96028. 310,000 tested, 0.54% active. AID 743445, 2014; in the data active means inhibition above about 50%
TDP2 inh = human TDP2 enzyme inhibitors, primary screen, biochemical, epi absorbance, recombinant enzyme | Tyrosyl-DNA phosphodiesterase 2 (Homo sapiens), O95551 | T5PNP hydrolysis, p-nitrophenol absorbance 415 nm | inhibition, % at 12.8 µM | 370,000 tested, 0.34% active;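 active means inhibition above the mean of all tested compounds plus 3 SD, set per campaign, cut at about 25% in these data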;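 further: 0% = DMSO with enzyme and 100% = buffer with substrate but no TDP2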
Target sequence (O95551 whole entry, looked up): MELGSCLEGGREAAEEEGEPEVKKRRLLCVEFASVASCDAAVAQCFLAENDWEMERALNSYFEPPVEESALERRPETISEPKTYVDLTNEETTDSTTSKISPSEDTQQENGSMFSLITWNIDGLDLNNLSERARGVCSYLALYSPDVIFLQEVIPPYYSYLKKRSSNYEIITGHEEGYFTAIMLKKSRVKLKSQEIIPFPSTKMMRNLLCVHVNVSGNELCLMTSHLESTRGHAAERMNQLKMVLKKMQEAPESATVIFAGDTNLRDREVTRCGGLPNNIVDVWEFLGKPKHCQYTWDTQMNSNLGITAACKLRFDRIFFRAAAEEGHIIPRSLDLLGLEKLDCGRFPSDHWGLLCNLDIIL
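Test system: Human TDP2 enzyme | Reagent: 5 mM T5PNP | Compound dosing: 12.8 µM single point, 1% DMSO | Incubation: Enzyme reaction with compound for 2 h at 37 °C | Technique: p-Nitrophenol epi absorbance | Read-out: % inhibition relative to enzyme-containing and enzyme-free wells | Benchmarks: High control without enzyme, low control DMSO plus TDP2 | Replicates: Singlicate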
UHRF1 MBD2 ctr = UHRF1 methylated DNA binding inhibitors, primary screen, counter-screen for MBD2 inhibitor project, biochemical, TR-FRET, human UHRF1, single concentration | UHRF1 binding to methylated oligo | 370,000 tested, 0.75% active | E3 ubiquitin-protein ligase UHRF1 (Homo sapiens), Q96T88 | inhibition, % at 4.4 µM; in the data active means inhibition above about 21%;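 further: UHRF1 SRA domain binding a hemimethylated CpG hairpin DNA probe; 0% = median of test compound wells and 100% = reference inhibitor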
TDP2 inh conf = human TDP2 enzyme inhibitors, retest, confirmation, biochemical, epi absorbance, recombinant enzyme. shares compounds with TDP2 inh. absorbance read-out. inhibition, % at 12.8 µM. 1,100 tested, 22% active. AID 743263, 2014; in the data active means inhibition above about 25%;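 further: 0% = vehicle with enzyme and 100% = no enzyme buffer only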
* marks the source's active call; other numbers are inactive results; x = no result given; ! = not active in a repeat. This is a sample that favours compounds with a hit; in the whole collection about 1.9% have one here.

SMILES | MBD2 DNA inh | LEDGF integ inh | CASP6 VEID inh | NSD2 HMT inh | TDP2 inh | UHRF1 MBD2 ctr | TDP2 inh conf
O=[N+]([O-])c1ccc2c(c1)nnn2-c1ccccc1 | -3 | -2 | 0 | 2 | 24* | -3 | 5
CCOC(=O)C1(CCOC)CCN(C(=O)c2sccc2C)CC1 | -1 | -3 | -2 | -5 | 26* | 0 | -10
N#Cc1c(-c2ccccc2)cc(-c2ccc3c(c2)OCO3)[nH]c1=O | 1 | 1 | 1 | -3 | -19 | 0 | x
COc1cc(/C=C/c2[nH]c(=O)[nH]c(=O)c2[N+](=O)[O-])cc([N+](=O)[O-])c1O | -19 | 2 | x | 13 | 31* | -5 | 11
Cc1ccccc1S(=O)Cc1ccc(C(=O)N2CCN(C(=O)c3ccco3)CC2)o1 (configuration not stated) | 1 | -1 | -3 | 0 | 39* | 1 | -3
Cc1ccc2nc(-c3ccco3)c(Cc3ccccc3)n2c1 | -5 | -2 | 1 | x | 2 | 7 | x
COc1ccc(F)cc1S(=O)(=O)NCc1cc(=O)n(C)c(=O)n1C | -4 | 0 | -9 | 5 | 25* | 0 | 4
CC1=NN(c2ccccc2)C(=O)C1C(=O)C(=O)Nc1ccc(F)cc1 (configuration not stated) | -4 | 1 | 1 | 0 | 32* | 3 | 7
CCN(c1ccccc1)c1cc2ccccc2c(=O)[nH]1 | -2 | 12 | 65* | 41 | 28* | -5 | 76*
C[C@H](CO)N1C[C@H](C)[C@H](CN(C)Cc2cccc(F)c2)Oc2cc(C#Cc3ccccn3)ccc2S1(=O)=O | x | x | -2 | x | x | x | x
CCOC(=O)N1CCN(S(=O)(=O)c2ccc(NC(C)=O)cc2)CC1 | -3 | -2 | 1 | 0 | 5 | 0 | x
COc1ccccc1N1CCN(CCCCOc2c(OC)cccc2OC)CC1 | -2 | -3 | -5 | 17 | 27* | 4 | -5
Oc1c(C=Nc2cccc3cccnc23)sc2ccccc12 | -15 | 0 | x | 2 | 12 | -13 | x
COC(=O)c1ccc(OCC(O)CNCC(c2ccc(OC)cc2)N(C)C)c(OC)c1 (configuration not stated) | 0 | 3 | -15 | -1 | 26* | 1 | 13
C[C@H]1CN([C@@H](C)CO)C(=O)c2cc(NS(=O)(=O)c3ccc(Cl)cc3)ccc2O[C@H]1CN(C)Cc1ccncc1 | x | x | 1 | x | x | x | x
CCCCNc1ccc2c(c1)OC[C@H](CC(C)C)NS2(=O)=O | -6 | 2 | 1 | x | 3 | 1 | x
N/C(=N\N=Cc1ccc2c(c1)OCO2)NN=Cc1ccc2c(c1)OCO2 | -5 | 43* | 1 | 0 | 44* | 2 | -7
CC(c1nc2scc(-c3ccccc3)c2c(=O)[nH]1)N1CCN(CC(=O)NC2CC2)CC1 (configuration not stated) | 3 | -2 | 0 | 0 | 32* | -4 | 1
C[C@@H]1CN([C@@H](C)CO)C(=O)c2cc(NC(=O)CCC(F)(F)F)ccc2O[C@@H](C)CCCCO[C@H]1CN(C)C(=O)NC1CCCCC1 | x | x | 1 | x | x | x | x
CC(C)(C)n1nnnc1C(c1cccc(C(F)(F)F)c1)N1CCOCC1 (configuration not stated) | -2 | 0 | -3 | x | -11 | 3 | x
COc1cc(/C=N/NC(=O)Cc2nnc(NC(=O)c3ccccc3)s2)ccc1O | 2 | 3 | 4 | -1 | 29* | -2 | 3
CC(=O)N1CCCCN2[C@H](CO)[C@H](c3ccc(-c4cccc(C(=O)N(C)C)c4)cc3)[C@H]2C1 | x | x | 2 | x | x | x | x
O=C(O)COc1ccccc1/C=C1\C(=O)Nc2ccc(Br)cc21 | -6 | -2 | 10 | 8 | 29* | 0 | 14

Screening data deposited in PubChem by several laboratories.
